Assay results published in ChEMBL document CHEMBL4152188, “Design, synthesis and biological evaluation of C(4) substituted monobactams as antibacterial agents against multidrug-resistant Gram-negative bacteria” (Eur J Med Chem, 2018).
In brackets after ≈: the same amount, converted by molar mass.

Experiments:
Format in all cases: functional
Klebsiella pneumoniae [1] = experiment: Antibacterial activity against KPC-2 producing Klebsiella pneumoniae isolate 209735 after 18 hrs in presence of BPL by CLSI broth microdilution method; settings: isolate 209735, 18 h
Outline: (§1)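 CLSI broth microdilution against clinical isolates (ESBL E. coli, KPC-2 MDR K. pneumoniae, IMP-4 MDR P. aeruginosa; five per species). Iron limitation: Mueller-Hinton broth supplemented with 16 mg/liter 2,2'-bipyridyl to complex iron and induce iron uptake systems. Read-out: MIC.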

Pseudomonas aeruginosa [2] = experiment: Antibacterial activity against IMP-4 producing Pseudomonas aeruginosa isolate 208247 after 18 hrs in presence of BPL by CLSI broth microdilution method; settings: isolate 208247, 18 h; outline: as §1
Klebsiella pneumoniae [3] = experiment: Antibacterial activity against KPC-2 producing Klebsiella pneumoniae isolate 212232 after 18 hrs in presence of BPL by CLSI broth microdilution method; settings: isolate 212232, 18 h; outline: as §1
Pseudomonas aeruginosa [4] = experiment: Antibacterial activity against IMP-4 producing Pseudomonas aeruginosa isolate 209321 after 18 hrs in presence of BPL by CLSI broth microdilution method; settings: isolate 209321, 18 h; outline: as §1
Klebsiella pneumoniae [5] = experiment: Antibacterial activity against KPC-2 producing Klebsiella pneumoniae isolate 212232 after 18 hrs by CLSI broth microdilution method; settings: isolate 212232, 18 h
Escherichia coli [6] = experiment: Antibacterial activity against extended-spectrum beta-lactamase producing Escherichia coli isolate 212648 after 18 hrs in presence of BPL by CLSI broth microdilution method; settings: isolate 212648, 18 h; outline: as §1
Escherichia coli [7] = experiment: Antibacterial activity against extended-spectrum beta-lactamase producing Escherichia coli isolate 208687 after 18 hrs by CLSI broth microdilution method; settings: isolate 208687, 18 h
Pseudomonas aeruginosa [8] = experiment: Antibacterial activity against IMP-4 producing Pseudomonas aeruginosa isolate 208247 after 18 hrs by CLSI broth microdilution method; settings: isolate 208247, 18 h
Klebsiella pneumoniae [9] = experiment: Antibacterial activity against KPC-2 producing Klebsiella pneumoniae isolate 212423 after 18 hrs by CLSI broth microdilution method; settings: isolate 212423, 18 h
Escherichia coli [10] = experiment: Antibacterial activity against extended-spectrum beta-lactamase producing Escherichia coli isolate 209285 after 18 hrs in presence of BPL by CLSI broth microdilution method; settings: isolate 209285, 18 h; outline: as §1
Pseudomonas aeruginosa [11] = experiment: Antibacterial activity against IMP-4 producing Pseudomonas aeruginosa isolate 212886 after 18 hrs by CLSI broth microdilution method; settings: isolate 212886, 18 h
Klebsiella pneumoniae [12] = experiment: Antibacterial activity against KPC-2 producing Klebsiella pneumoniae isolate 212423 after 18 hrs in presence of BPL by CLSI broth microdilution method; settings: isolate 212423, 18 h; outline: as §1
Escherichia coli [13] = experiment: Antibacterial activity against extended-spectrum beta-lactamase producing Escherichia coli isolate 209285 after 18 hrs by CLSI broth microdilution method; settings: isolate 209285, 18 h
Pseudomonas aeruginosa [14] = experiment: Antibacterial activity against IMP-4 producing Pseudomonas aeruginosa isolate 207272 after 18 hrs in presence of BPL by CLSI broth microdilution method; settings: isolate 207272, 18 h; outline: as §1
Pseudomonas aeruginosa [15] = experiment: Selectivity index, ratio of MIC for against IMP-4 producing Pseudomonas aeruginosa isolate 209321 to MIC for against IMP-4 producing Pseudomonas aeruginosa isolate 209321 in presence of BPL
Klebsiella pneumoniae [16] = experiment: Antibacterial activity against KPC-2 producing Klebsiella pneumoniae isolate 212229 after 18 hrs by CLSI broth microdilution method; settings: isolate 212229, 18 h
Pseudomonas aeruginosa [17] = experiment: Selectivity index, ratio of MIC for against IMP-4 producing Pseudomonas aeruginosa isolate 209471 to MIC for against IMP-4 producing Pseudomonas aeruginosa isolate 209471 in presence of BPL
Escherichia coli [18] = experiment: Antibacterial activity against Escherichia coli isolate 210737 after 18 hrs by CLSI broth microdilution method; settings: isolate 210737, 18 h
Pseudomonas aeruginosa [19] = experiment: Selectivity index, ratio of MIC for against IMP-4 producing Pseudomonas aeruginosa isolate 207272 to MIC for against IMP-4 producing Pseudomonas aeruginosa isolate 207272 in presence of BPL
Escherichia coli [20] = experiment: Selectivity index, ratio of MIC for against extended-spectrum beta-lactamase producing Escherichia coli isolate 208687 to MIC for extended-spectrum beta-lactamase producing Escherichia coli isolate 208687 in presence of BPL
Klebsiella pneumoniae [21] = experiment: Antibacterial activity against KPC-2 producing Klebsiella pneumoniae isolate 209632 after 18 hrs in presence of BPL by CLSI broth microdilution method; settings: isolate 209632, 18 h; outline: as §1
Pseudomonas aeruginosa [22] = experiment: Antibacterial activity against IMP-4 producing Pseudomonas aeruginosa isolate 212886 after 18 hrs in presence of BPL by CLSI broth microdilution method; settings: isolate 212886, 18 h; outline: as §1
Escherichia coli [23] = experiment: Antibacterial activity against extended-spectrum beta-lactamase producing Escherichia coli isolate 212648 after 18 hrs by CLSI broth microdilution method; settings: isolate 212648, 18 h
Klebsiella pneumoniae [24] = experiment: Selectivity index, ratio of MIC for against KPC-2 producing Klebsiella pneumoniae isolate 209632 to MIC for against KPC-2 producing Klebsiella pneumoniae isolate 209632 in presence of BPL
Klebsiella pneumoniae [25] = experiment: Selectivity index, ratio of MIC for against KPC-2 producing Klebsiella pneumoniae isolate 209735 to MIC for against KPC-2 producing Klebsiella pneumoniae isolate 209735 in presence of BPL
Pseudomonas aeruginosa [26] = experiment: Antibacterial activity against IMP-4 producing Pseudomonas aeruginosa isolate 209471 after 18 hrs in presence of BPL by CLSI broth microdilution method; settings: isolate 209471, 18 h; outline: as §1
Klebsiella pneumoniae [27] = experiment: Selectivity index, ratio of MIC for against KPC-2 producing Klebsiella pneumoniae isolate 212229 to MIC for against KPC-2 producing Klebsiella pneumoniae isolate 212229 in presence of BPL
Klebsiella pneumoniae [28] = experiment: Antibacterial activity against KPC-2 producing Klebsiella pneumoniae isolate 209632 after 18 hrs by CLSI broth microdilution method; settings: isolate 209632, 18 h
Pseudomonas aeruginosa [29] = experiment: Antibacterial activity against IMP-4 producing Pseudomonas aeruginosa isolate 209471 after 18 hrs by CLSI broth microdilution method; settings: isolate 209471, 18 h
Klebsiella pneumoniae [30] = experiment: Antibacterial activity against KPC-2 producing Klebsiella pneumoniae isolate 209735 after 18 hrs by CLSI broth microdilution method; settings: isolate 209735, 18 h
Pseudomonas aeruginosa [31] = experiment: Antibacterial activity against IMP-4 producing Pseudomonas aeruginosa isolate 209321 after 18 hrs by CLSI broth microdilution method; settings: isolate 209321, 18 h
Escherichia coli [32] = experiment: Antibacterial activity against extended-spectrum beta-lactamase producing Escherichia coli isolate 106342 after 18 hrs in presence of BPL by CLSI broth microdilution method; settings: isolate 106342, 18 h; outline: as §1
Klebsiella pneumoniae [33] = experiment: Selectivity index, ratio of MIC for against KPC-2 producing Klebsiella pneumoniae isolate 212232 to MIC for against KPC-2 producing Klebsiella pneumoniae isolate 212232 in presence of BPL
Escherichia coli [34] = experiment: Selectivity index, ratio of MIC for against extended-spectrum beta-lactamase producing Escherichia coli isolate 106342 to MIC for extended-spectrum beta-lactamase producing Escherichia coli isolate 106342 in presence of BPL
Escherichia coli [35] = experiment: Antibacterial activity against extended-spectrum beta-lactamase producing Escherichia coli isolate 208687 after 18 hrs in presence of BPL by CLSI broth microdilution method; settings: isolate 208687, 18 h; outline: as §1
Pseudomonas aeruginosa [36] = experiment: Antibacterial activity against IMP-4 producing Pseudomonas aeruginosa isolate 207272 after 18 hrs by CLSI broth microdilution method; settings: isolate 207272, 18 h
Escherichia coli [37] = experiment: Selectivity index, ratio of MIC for against extended-spectrum beta-lactamase producing Escherichia coli isolate 209285 to MIC for extended-spectrum beta-lactamase producing Escherichia coli isolate 209285 in presence of BPL
Pseudomonas aeruginosa [38] = experiment: Selectivity index, ratio of MIC for against IMP-4 producing Pseudomonas aeruginosa isolate 208247 to MIC for against IMP-4 producing Pseudomonas aeruginosa isolate 208247 in presence of BPL
Pseudomonas aeruginosa [39] = experiment: Selectivity index, ratio of MIC for against IMP-4 producing Pseudomonas aeruginosa isolate 212886 to MIC for against IMP-4 producing Pseudomonas aeruginosa isolate 212886 in presence of BPL
Klebsiella pneumoniae [40] = experiment: Selectivity index, ratio of MIC for against KPC-2 producing Klebsiella pneumoniae isolate 212423 to MIC for against KPC-2 producing Klebsiella pneumoniae isolate 212423 in presence of BPL
Escherichia coli [41] = experiment: Selectivity index, ratio of MIC for against extended-spectrum beta-lactamase producing Escherichia coli isolate 212648 to MIC for extended-spectrum beta-lactamase producing Escherichia coli isolate 212648 in presence of BPL
Klebsiella pneumoniae [42] = experiment: Antibacterial activity against KPC-2 producing Klebsiella pneumoniae isolate 212229 after 18 hrs in presence of BPL by CLSI broth microdilution method; settings: isolate 212229, 18 h; outline: as §1
Escherichia coli [43] = experiment: Antibacterial activity against extended-spectrum beta-lactamase producing Escherichia coli isolate 106342 after 18 hrs by CLSI broth microdilution method; settings: isolate 106342, 18 h
Escherichia coli [44] = experiment: Selectivity index, ratio of MIC for against Escherichia coli isolate 210737 to MIC for Escherichia coli isolate 210737 in presence of BPL
Escherichia coli [45] = experiment: Antibacterial activity against Escherichia coli isolate 210737 after 18 hrs in presence of BPL by CLSI broth microdilution method; settings: isolate 210737, 18 h; outline: as §1

Structure (SMILES): Cc1nnc(SC[C@@H]2[C@H](NC(=O)/C(=N\OC(c3cc(=O)c(O)cn3O)C(C)C)c3csc(N)n3)C(=O)N2S(=O)(=O)O)s1 (stereo not given in full)
- MIC (Klebsiella pneumoniae [1]): 0.5 µg/mL
- MIC (Pseudomonas aeruginosa [2]): > 64 µg/mL
- MIC (Klebsiella pneumoniae [3]): 0.25 µg/mL
- MIC (Pseudomonas aeruginosa [4]): 64 µg/mL
- MIC (Klebsiella pneumoniae [5]): 2 µg/mL (≈ 3.03 µM)
- MIC (Escherichia coli [6]): 0.25 µg/mL
- MIC (Escherichia coli [7]): 2 µg/mL (≈ 3.03 µM)
- MIC (Pseudomonas aeruginosa [8]): > 64 µg/mL
- MIC (Klebsiella pneumoniae [9]): 1 µg/mL (≈ 1.51 µM)
- MIC (Escherichia coli [10]): 1 µg/mL
- MIC (Pseudomonas aeruginosa [11]): > 64 µg/mL
- MIC (Klebsiella pneumoniae [12]): 0.5 µg/mL
- MIC (Escherichia coli [13]): 4 µg/mL (≈ 6.05 µM)
- MIC (Pseudomonas aeruginosa [14]): 64 µg/mL
- Selectivity Index (Pseudomonas aeruginosa [15]): 1
- MIC (Klebsiella pneumoniae [16]): 1 µg/mL (≈ 1.51 µM)
- Selectivity Index (Pseudomonas aeruginosa [17]): 1
- MIC (Escherichia coli [18]): 0.5 µg/mL (≈ 0.757 µM)
- Selectivity Index (Pseudomonas aeruginosa [19]): 1
- Selectivity Index (Escherichia coli [20]): 16
- MIC (Klebsiella pneumoniae [21]): 0.25 µg/mL
- MIC (Pseudomonas aeruginosa [22]): 16 µg/mL
- MIC (Escherichia coli [23]): 0.5 µg/mL (≈ 0.757 µM)
- Selectivity Index (Klebsiella pneumoniae [24]): 4
- Selectivity Index (Klebsiella pneumoniae [25]): 2
- MIC (Pseudomonas aeruginosa [26]): 32 µg/mL
- Selectivity Index (Klebsiella pneumoniae [27]): 2
- MIC (Klebsiella pneumoniae [28]): 1 µg/mL (≈ 1.51 µM)
- MIC (Pseudomonas aeruginosa [29]): 32 µg/mL (≈ 48.4 µM)
- MIC (Klebsiella pneumoniae [30]): 1 µg/mL (≈ 1.51 µM)
- MIC (Pseudomonas aeruginosa [31]): 64 µg/mL (≈ 96.9 µM)
- MIC (Escherichia coli [32]): 0.5 µg/mL
- Selectivity Index (Klebsiella pneumoniae [33]): 8
- Selectivity Index (Escherichia coli [34]): 2
- MIC (Escherichia coli [35]): 0.125 µg/mL
- MIC (Pseudomonas aeruginosa [36]): 64 µg/mL (≈ 96.9 µM)
- Selectivity Index (Escherichia coli [37]): 4
- Selectivity Index (Pseudomonas aeruginosa [38]): 1 - 4
- Selectivity Index (Pseudomonas aeruginosa [39]): >4
- Selectivity Index (Klebsiella pneumoniae [40]): 2
- Selectivity Index (Escherichia coli [41]): 2
- MIC (Klebsiella pneumoniae [42]): 0.5 µg/mL
- MIC (Escherichia coli [43]): 1 µg/mL (≈ 1.51 µM)
- Selectivity Index (Escherichia coli [44]): 2
- MIC (Escherichia coli [45]): 0.25 µg/mL
